According to ChEMBL document CHEMBL1144523, “Synthetic cryptolepine inhibits DNA binding of NF-kappaB” (Bioorg Med Chem, 2007):
Counter-ions that a name gives are not always drawn. Activity calls are given as the source filed them. The rule behind the calls is not given here.

Columns and labels:
[1] = Cytotoxicity against mouse RAW 264.7 cells; type: cell-based
How it was run: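 RAW 264.7 cells (DMEM, 10% heat-inactivated FBS, passages 5–20) were first run through the 20 h LPS nitrite assay. Attached cells were then stained with 0.5% Crystal Violet in 20% methanol. Bound dye was dissolved in 50% 1 M sodium citrate/50% ethanol and absorbance read at 540 nm.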

[2] = tested on: RAW; experiment: Inhibition of DNA binding of NF-kappaB in LPS-stimulated mouse RAW 264.7 cells administered at 5 uM […] by EMSA; type: cell-based
How it was run: (§1)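 RAW 264.7 cells were pretreated with compound for 30 min, then stimulated with LPS (100 ng/ml in methods) for 60 min. Nuclear extracts were made by hypotonic HEPES swelling with NP-40, then hypertonic 0.4 M NaCl extraction. Equal nuclear protein was incubated with labelled NF-κB probe for 30 min at room temperature, resolved on a 4.5% native gel and imaged by phosphorimager.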

[3] = tested on: RAW; experiment: Inhibition of DNA binding of NF-kappaB isolated from LPS-stimulated mouse RAW 264.7 cells administered at 250 uM after 30 mins by EMSA; type: cell-free
How it was run: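 Nuclei from LPS-stimulated RAW 264.7 macrophages served as the source of active NF-κB. Equal amounts of nuclear protein were incubated with compound for 30 min, with or without 2 mM DTT. Radiolabelled NF-κB consensus probe was then added for 30 min at room temperature. Complexes were resolved on a 4.5% native gel and imaged by phosphorimager.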

[4] = tested on: RAW; experiment: Effect on IkappaB degradation in LPS-stimulated mouse RAW 264.7 cells administered at 10 uM for 30 mins […]; type: functional, cell-based
How it was run: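 RAW 264.7 cells were pretreated with 10 µM compound for 30 min, then stimulated with LPS for the indicated times. Cells were lysed in SDS buffer, run on 10–12% gels and blotted to PVDF. Blots were probed for phospho-IκB, IκB after stripping, and tubulin, with ECL detection. Densitometric p-IκB/IκB ratios are given as fold of unstimulated control; three independent experiments, means ± SD.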

[5] = tested on: RAW; experiment: Effect on IkappaB phosphorylation in LPS-stimulated mouse RAW 264.7 cells […]; type: cell-based
[6] = tested on: RAW; experiment: Inhibition of DNA binding of NF-kappaB in LPS-stimulated mouse RAW 264.7 cells administered at 10 uM […] by EMSA; type: cell-based; how it was run: as §1
[7] = tested on: HEK293; experiment: Inhibition of NF-kappaB-mediated gene transcription in HEK293 cells by luciferase reporter gene assay; type: cell-based; conditions: Homo sapiens
How it was run: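 HEK293 cells were transfected with pNF-κB-luc by Ca²⁺-phosphate, reseeded at 15,000 cells/well and grown for 16 h. They were pretreated with compound for 30 min, then stimulated with TNF-α 1 ng/ml for 6 h. Lysates were assayed for luciferase by luminometer. Data are means ± SD of at least four experiments in triplicate, ANOVA/Dunnett.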

[8] = molecular target: Transcription factor p65 (Mus musculus) (UniProt Q04207); experiment: Inhibition of […]/NFkappaB nuclear translocation in LPS-stimulated mouse RAW 264.7 cells administered at 10 uM for 30 mins after LPS challenge; type: cell-based
How it was run: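 RAW 264.7 cells were grown on gelatine-coated coverslips and preincubated with 10 µM compound for 30 min, then given LPS for 30 min. Cells were fixed in 2% formalin, permeabilized with 0.2% Triton X-100 and blocked in 5% BSA. They were stained with anti-p65 (1:50, 2 h, room temperature) plus FITC secondary (1 h) and imaged by confocal microscopy at 488 nm excitation.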

[9] = tested on: RAW; experiment: Inhibition of LPS-stimulated nitric oxide production in mouse RAW 264.7 cells at 5 uM after 20 hrs relative to control; type: functional
How it was run: (§2)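 RAW 264.7 cells were seeded in 96-well plates and cultured for 2 days. Compound was added, then LPS immediately after, for 20 h. Nitrite in the supernatant was measured by Griess reaction (sulfanilamide plus N-(1-naphthyl)ethylenediamine) at 550 nm against a 620 nm reference, quantified from a sodium nitrite standard curve. Runs were in triplicate; data are means ± SD of six independent experiments, ANOVA/Dunnett.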

[10] = tested on: RAW; experiment: Inhibition of LPS-stimulated nitric oxide production in mouse RAW 264.7 cells at 10 uM after 20 hrs relative to control; type: functional; how it was run: as §2

Sequence of Transcription factor p65 (Mus musculus) (Q04207 whole entry): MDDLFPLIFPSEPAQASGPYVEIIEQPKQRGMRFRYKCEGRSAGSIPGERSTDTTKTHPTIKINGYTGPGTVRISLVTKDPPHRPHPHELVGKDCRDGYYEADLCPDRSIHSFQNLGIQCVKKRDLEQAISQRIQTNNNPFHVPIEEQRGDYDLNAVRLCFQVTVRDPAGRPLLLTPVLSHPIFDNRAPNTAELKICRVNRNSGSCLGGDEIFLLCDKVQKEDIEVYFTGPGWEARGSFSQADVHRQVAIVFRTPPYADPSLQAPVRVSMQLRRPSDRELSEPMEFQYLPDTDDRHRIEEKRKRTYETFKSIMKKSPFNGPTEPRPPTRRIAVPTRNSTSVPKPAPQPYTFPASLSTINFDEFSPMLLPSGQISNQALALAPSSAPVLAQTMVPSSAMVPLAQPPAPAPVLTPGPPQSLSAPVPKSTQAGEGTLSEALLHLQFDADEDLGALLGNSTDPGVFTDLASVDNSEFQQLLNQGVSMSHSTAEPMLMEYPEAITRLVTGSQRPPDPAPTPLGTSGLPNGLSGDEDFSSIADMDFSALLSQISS

C[n+]1c2ccccc2cc2[n-]c3ccccc3c21 [CRYPTOLEPINE]
Activity [1]: Active

C[n+]1c2ccccc2cc2[n-]c3ccccc3c21
Activity [2]: Active | Activity [3]: Active | Activity [4]: inactive | Activity [5]: inactive | Activity [6]: Active | Activity [7]: Dose-dependent effect | Activity [8]: inactive

C=C1C(=O)O[C@@H]2C3O[C@]3(C)CC/C=C(\C)CC[C@@H]12 (some centres not stated)
Activity [2]: Active | Activity [8]: Active

C[n+]1c2ccccc2cc2[n-]c3ccccc3c21 [CRYPTOLEPINE HYDROCHLORIDE]
inhibition at 5 µM [9]: 30% | inhibition at 10 µM [10]: 50%
